From PubChem BioAssay
A selection: hits, their analogues and other compounds. The true share with any hit is near 4.5%.
TAAR1 agonist = human TAAR1 agonism. Q96RJ0. CHO RD-HGA16 TAAR1, Fluo-8 calcium fluorescence; vehicle wells 0%, saturating PEA agonist 100%. activation, % at 3 µM. actives 0.99% (n = 360,000). AID 624467;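 active means activation above the mean activation of all test compounds in the run plus 3 SD, cut at about 38% in these data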
Target sequence (Q96RJ0 whole entry, looked up): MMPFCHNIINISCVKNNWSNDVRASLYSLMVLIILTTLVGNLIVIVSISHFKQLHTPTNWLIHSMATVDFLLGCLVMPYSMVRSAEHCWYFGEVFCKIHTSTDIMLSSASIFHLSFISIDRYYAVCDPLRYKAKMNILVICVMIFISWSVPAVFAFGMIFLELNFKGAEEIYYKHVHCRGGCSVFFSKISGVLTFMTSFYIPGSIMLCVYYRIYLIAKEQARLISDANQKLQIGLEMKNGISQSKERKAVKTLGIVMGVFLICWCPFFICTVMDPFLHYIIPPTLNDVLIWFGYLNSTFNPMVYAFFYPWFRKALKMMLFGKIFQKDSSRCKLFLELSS
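Repeats: no replicates (n 1) | Material: CHO-derived RD-HGA16 cells with stable Gα16 and human TAAR1 | Technique: Kinetic Fluo-8 calcium fluorescence | Schedule: 17-24 h seeding, 75 min 37 °C dye, 30 min RT | Evaluation: % activation from peak over basal fluorescence ratio, DMSO-to-PEA scaled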
OX1R antag-1 = antagonists of human orexin 1 receptor (OX1R); inhibition, % at 6.6 µM; OX1R-expressing cells, FRET antagonist read-out; O43613; AID 485270; actives 1.8% (n = 330,000); in the data active means inhibition mostly above about 38%, no sharp cut-off; inactive means mostly below about 40%
OX1R antag-2 = antagonists of human orexin 1 receptor. O43613. CHO/OX1R cells, Fluo-8 calcium fluorescence, orexin A. inhibition, % at 5 µM. actives 0.43% (n = 330,000);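 active means inhibition above its plate's threshold, mean inhibition of all tested compounds on the plate plus 3 SD, cut at about 37% in these data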
CHO parental Ca = counter-screen: ATP calcium response change in parental CHO cells; actives 0.63% (n = 330,000); parental CHO-K1, ATP-induced calcium, Fluo-8 fluorescence; inhibition, % at 5.6 µM;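 active means inhibition above that plate's mean sample inhibition plus 3 SD, cut at about 26% in these data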
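Measured by: calcium-sensitive Fluo-8 fluorescence / Test system: CHO parental line / Controls: ATP-challenged DMSO wells low, unchallenged DMSO wells high / Measure: % inhibition / Compound: single nominal dose of 5.6 µM per compound / Replicates: single well per compound, no replicates / Reagent: ATP as calcium-mobilizing challenge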
GPR7 antag = blocks human GPR7 receptor signaling | GPR7-expressing cells, fluorescence antagonist assay | inhibition, % at 4.4 µM | actives 1.1% (n = 290,000) | AID 1861; in the data active means inhibition above about 16%, passing the limit was not always enough;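 further: cells stimulated with the agonist NPW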
Target sequence (P48145 whole entry, looked up): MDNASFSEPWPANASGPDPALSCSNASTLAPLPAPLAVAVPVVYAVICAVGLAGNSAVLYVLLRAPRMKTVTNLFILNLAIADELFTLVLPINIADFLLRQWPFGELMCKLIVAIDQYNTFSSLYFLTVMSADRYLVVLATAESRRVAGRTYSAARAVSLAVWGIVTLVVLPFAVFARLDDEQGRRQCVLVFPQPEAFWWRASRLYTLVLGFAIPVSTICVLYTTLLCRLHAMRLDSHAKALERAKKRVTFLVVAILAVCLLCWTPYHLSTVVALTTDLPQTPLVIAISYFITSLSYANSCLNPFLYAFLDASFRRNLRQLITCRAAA
TAAR1 antag = antagonists of human TAAR1; Q96RJ0; CHO RD-HGA16 TAAR1, Fluo-8 calcium fluorescence, antagonist; inhibition, % at 3 µM; actives 1.5% (n = 360,000); AID 624466;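 active means inhibition above a per-plate cutoff, the mean inhibition of test compounds on that plate plus 3 SD, cut at about 49% in these data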
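Material: CHO RD-HGA16 cells bearing hTAAR1; compound dosing: one-point dosing, 3 µM nominal final; schedule: dye loading 75 min at 37 °C, then 30 min room temperature; measured by: calcium fluorescence with Fluo-8; control set: vehicle and agonist controls; replication: n of 1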
TAAR1 ag conf = human TAAR1 agonism, confirmed; activation, % at 3 µM; CHO RD-HGA16 TAAR1, Fluo-8 calcium fluorescence; scaled: DMSO 0%, maximal phenethylamine 100%; shares compounds with TAAR1 agonist; actives 82% (n = 2,400);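 active means activation above a cutoff set at the run's mean compound activation plus 3 SD, cut at about 39% in these data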
Ga16 nonsel ag = counter-screen for TAAR1 agonists: nonselective agonists in parental cells; shares compounds with TAAR1 agonist; CHO-Ga16 parental, Fluo-8 calcium fluorescence; normalized to maximal ATP response, DMSO zero; activation, % at 3 µM; actives 50% (n = 2,400); AID 651787;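 active means activation above the run cutoff, the mean activation over all tested wells plus 3 SD, cut at about 12% in these data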
TAAR1 desensitize = TAAR1 response desensitization, agonist counter-screen; shares compounds with TAAR1 agonist; CHO RD-HGA16 hTAAR1, Fluo-8 calcium, beta-PEA response inhibition; actives 46% (n = 2,400); inhibition, % at 3 µM;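 active means inhibition above the run cutoff, the mean inhibition of all test compounds plus 3 SD, cut at about 49% in these data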;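 further: beta-PEA stimulus applied at its EC80; loss of beta-PEA calcium signal after compound pretreatment read as receptor desensitization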
Ga16 antag count = counter-screen for TAAR1 agonists: nonselective Ga16 antagonists. shares compounds with TAAR1 agonist. CHO-Ga16 ATP-induced calcium, Fluo-8 fluorescence. inhibition, % at 3 µM. actives 39% (n = 2,400);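 active means inhibition above the plate's mean compound inhibition plus 3 SD, computed per plate, cut at about 22% in these data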
Hits are given with their value; 0 = inactive; - = not tested or not shown.

SMILES	TAAR1 agonist	OX1R antag-1	OX1R antag-2	CHO parental Ca	GPR7 antag	TAAR1 antag	TAAR1 ag conf	Ga16 nonsel ag	TAAR1 desensitize	Ga16 antag count
CCOc1cccc(-c2c(C(=O)N/N=C/c3cccs3)nnn2-c2nonc2N)c1	110.1	0	0	0	0	0	91.4	55.2	0	0
Cc1cnn(C(=S)NCCc2ccccc2)c1	47.7	0	0	0	0	0	0	0	0	0
O=C(NN=Cc1ccccc1O)C(=O)Nc1ccc(F)cc1	0	-	-	-	-	0	-	-	-	-
CN(C)c1ccc(N=C/C=C2\N(C)c3ccccc3C2(C)C)cc1	46.8	0	0	0	0	0	73.8	14.5	0	0
CCCCNC(=O)C1(C)CCCCN1Cc1ccc2ccccc2c1 (stereo not drawn)	0	-	-	-	-	0	-	-	-	-
CCOc1ccc(NS(=O)(=O)c2ccc(C(=O)N3CCCC(C)C3)cc2)cc1 (stereo not drawn)	114	0	36	52	-	79	121	80	84	55
Cc1ccc([C@@H]2C[C@H]3[C@@H](CN2S(=O)(=O)c2ccc(C)cc2)C(=O)C[C@@H](c2ccc(Cl)cc2)N3S(=O)(=O)c2ccccc2C)cc1	0	-	-	-	-	0	-	-	-	-
CCCCC(CC)CNC(=O)C1C2C=CC(C2)C1C(=O)O (stereo not drawn)	77.8	0	0	0	0	49.3	89.8	0	50.9	0
COc1ccccc1-c1nnc(-c2ccc(C)cc2)o1	0	0	0	0	-	0	-	-	-	-
Cc1ccc(S(=O)(=O)NC(=O)C2(C)CCN2C(=O)c2ccccc2CCc2ccccc2)nc1 (stereo not drawn)	0	-	-	-	-	0	-	-	-	-
CCCCc1nnc2c(N(C)S(=O)(=O)c3ccc(C)cc3)nc3ccccc3n12	57.4	0	0	0	0	0	0	0	0	0
Nc1nc(Nc2ccccc2)sc1C(=O)c1ccccc1	67.9	0	0	0	0	0	50.2	23.4	0	0
O=C(/C=C/c1ccccc1)NCc1cccnc1	0	0	0	0	0	0	-	-	-	-
COc1ccccc1CCn1cnc(-c2ccc(Br)cc2)c1CC(C)C	65.0	-	-	-	-	70.6	82.0	0	56.0	0
Cc1cc(C)c2c(c1)/C(=N/NC(=O)c1cc(C)oc1C)CCC2	81.8	0	0	0	0	0	0	0	0	0
COC(=O)C1=C(C)N(C)C(=NCc2ccc3c(c2)OCO3)NC1c1cccc(C(F)(F)F)c1 (stereo not drawn)	0	-	-	-	-	0	-	-	-	-
CC(=O)Nc1ccc(OCC(O)Cn2c3ccccc3c3ccccc32)cc1 (stereo not drawn)	0	0	0	0	0	0	-	-	-	-
C[C@@H](c1ccccc1)N1C[C@H](COCc2ccccc2)Oc2cc(N3CCC[C@@H]3CO)ccc2S1(=O)=O	0	-	-	-	-	0	-	-	-	-
COc1cccc(C(c2nnnn2C(C)(C)C)N2CCN(C/C=C/c3ccccc3)CC2)c1OC (stereo not drawn)	0	-	-	-	-	0	-	-	-	-
CC(CCCN1CCCC1)Nc1ccnc2cc(Cl)ccc12 (stereo not drawn)	0	-	-	-	-	0	-	-	-	-
O=C(Cn1sc2ccccc2c1=O)Nc1ccc(F)cc1	55	-	-	-	-	0	59	39	0	22
Cc1ccc(-n2cc(CNCCc3cscn3)c(-c3ccc(F)cc3)n2)cc1	45.6	0	0	0	0	0	56.8	0	0	0
Cn1cnnc1SCC(=O)Nc1ccc2nc(SCc3ccccc3)sc2c1	44	0	0	0	0	0	48	21	0	25
O=C(Cc1c(Cl)cccc1Cl)N/N=C/c1cccnc1	0	-	-	-	0	0	-	-	-	-
O=C(Nc1cc(C(F)(F)F)cc(C(F)(F)F)c1)[C@H]1O[C@@H](n2ccc(=O)[nH]c2=O)[C@H](O)[C@@H]1O	0	-	-	-	-	0	-	-	-	-
SMILES	TAAR1 agonist	OX1R antag-1	OX1R antag-2	CHO parental Ca	GPR7 antag	TAAR1 antag	TAAR1 ag conf	Ga16 nonsel ag	TAAR1 desensitize	Ga16 antag count
Nc1ccccc1/C=C/c1ccccc1N	0	-	-	-	-	0	-	-	-	-
CCc1c(-c2ccccc2Br)ncn1CCc1ccccc1OC	43.9	-	-	-	-	52.8	70.1	0	59.0	27.5
O=C(O)C1CCCCC1C(=O)NCCc1ccccc1 (stereo not drawn)	98	0	0	0	0	86	106	0	92	0
FC(F)(F)c1cccnc1Oc1ccc(C2=NCCS2)cc1	84	0	0	0	0	57	58	58	62	43
CC(Nc1ccnc2cc(Cl)ccc12)c1ccc(S(N)(=O)=O)cc1 (stereo not drawn)	53	0	0	0	0	0	69	0	51	0
Cc1csc(=O)n1CCC(=O)OCC(=O)c1c(N)n(CC(C)C)c(=O)n(C)c1=O	0	0	0	0	-	0	-	-	-	-
COc1ccc(-c2noc(CCC(=O)NCCc3ccccc3)n2)cc1	50.8	0	0	0	0	0	62.3	0	0	0
O=C1C(Cl)=C(NCCc2ccccc2)C(=O)c2ccccc21	79.5	-	-	-	-	67.3	106.5	14.0	96.0	28.4
CC(=O)N(C)c1ccc(NC(=S)Nc2ccccc2)cc1	0	0	0	0	0	0	-	-	-	-
CC(=O)Nc1sc(/C(C#N)=C/c2ccc(Cl)c(Cl)c2)nc1-c1ccc(C)cc1	68	-	-	-	0	81	42	56	76	67
CC(=O)Nc1ccc(S(=O)(=O)NC2=NCN(c3ccc([N+](=O)[O-])cc3)CN2)cc1	0	0	0	0	0	0	-	-	-	-
CCOC(=O)[C@]12CCC=C1N(CCC1=CCCCC1)C(=O)[C@H](CC(=O)N1CCCC1)C2	0	-	-	-	-	0	-	-	-	-
CSc1ccccc1OCc1cc(C(=O)NCCC2=CCCCC2)no1	55	0	0	0	0	0	38	0	89	58
CC(C(=O)N1CCc2ccccc2C1)N1C(=O)c2ccccc2C1=O (stereo not drawn)	0	0	0	0	0	0	-	-	-	-
CC(=O)C1=C(O)C(=O)N(CCc2ccccc2)C1c1ccccc1[N+](=O)[O-] (stereo not drawn)	67.1	0	0	0	0	0	62.0	0	0	0
O=C(C1CC1)N1CCc2cc(S(=O)(=O)NCc3ccccc3)ccc21	67.7	0	0	0	0	0	0	0	0	0
CCOC(=O)N[C@H](C(=O)N1CCC[C@H]1C(=O)NCCc1ccccc1Cl)C1CCCCC1	61	-	-	-	-	75	86	0	95	0
